Tests used:
[1] = biological target: Thymidine phosphorylase (Escherichia coli K-12) (UniProt P07650); experiment: Ratio of Kcat to Km for Escherichia coli thymidine phosphorylase
Method in brief: (§1)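 Continuous UV assay at 355 nm and 25 °C in 0.2 mL of 0.1 M potassium phosphate pH 7.4, using recombinant E. coli TP (ca. 0.00883 units per assay) added to start the reaction. Substrate is thymidine or 5-nitro-2'-deoxyuridine; phosphorolysis to 5-nitrouracil followed (εM 13300 M-1 cm-1 for substrate).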

[2] = biological target: Thymidine phosphorylase (Escherichia coli K-12) (UniProt P07650); experiment: Catalytic constant against Escherichia coli thymidine phosphorylase; method in brief: as §1
[3] = biological target: T1, Thymidine phosphorylase (Homo sapiens) (UniProt P19971); experiment: Catalytic constant against human thymidine phosphorylase
T1 sequence (whole entry): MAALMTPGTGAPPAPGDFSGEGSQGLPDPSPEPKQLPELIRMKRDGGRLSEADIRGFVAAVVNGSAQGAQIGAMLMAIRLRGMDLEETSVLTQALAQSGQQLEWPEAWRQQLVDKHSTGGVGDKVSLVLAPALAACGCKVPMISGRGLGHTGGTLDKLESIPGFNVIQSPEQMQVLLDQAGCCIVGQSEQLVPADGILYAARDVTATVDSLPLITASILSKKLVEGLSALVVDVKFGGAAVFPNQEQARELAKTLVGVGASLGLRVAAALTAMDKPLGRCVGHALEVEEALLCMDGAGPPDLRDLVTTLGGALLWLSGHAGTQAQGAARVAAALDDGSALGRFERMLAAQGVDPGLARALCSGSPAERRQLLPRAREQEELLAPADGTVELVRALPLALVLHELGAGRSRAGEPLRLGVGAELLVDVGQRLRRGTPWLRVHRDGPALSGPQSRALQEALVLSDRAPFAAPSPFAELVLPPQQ
Method in brief: (§2)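 Recombinant human TP expressed in V79 Chinese hamster cells, 0.065 absorbance unit per assay. Continuous spectrophotometric assay at 355 nm, 25 °C, 0.1 M phosphate buffer pH 7.4, 0.2 mL total volume, with 5-nitro-2'-deoxyuridine as substrate; kinetic constants from initial rates.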

[4] = biological target: T1, Thymidine phosphorylase (Homo sapiens); experiment: Ratio of Kcat to Km against human thymidine phosphorylase; method in brief: as §2

Sequence of Thymidine phosphorylase (Escherichia coli K-12) (P07650 whole entry, looked up): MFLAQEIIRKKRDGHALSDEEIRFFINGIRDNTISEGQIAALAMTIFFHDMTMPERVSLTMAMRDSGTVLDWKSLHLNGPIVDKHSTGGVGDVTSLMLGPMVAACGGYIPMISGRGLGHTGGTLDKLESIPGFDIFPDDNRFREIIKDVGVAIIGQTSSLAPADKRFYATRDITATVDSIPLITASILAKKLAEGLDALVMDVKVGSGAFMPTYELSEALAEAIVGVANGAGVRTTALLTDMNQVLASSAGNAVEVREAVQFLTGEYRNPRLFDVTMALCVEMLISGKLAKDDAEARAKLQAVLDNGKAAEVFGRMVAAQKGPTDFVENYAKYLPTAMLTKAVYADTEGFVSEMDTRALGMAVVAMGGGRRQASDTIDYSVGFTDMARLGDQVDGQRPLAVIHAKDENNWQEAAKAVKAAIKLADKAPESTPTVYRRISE

Structure (SMILES)	Ratio [1]	k cat [2]	k cat [3]	Ratio [4]
Cc1cn([C@H]2C[C@H](O)[C@@H](CO)O2)c(=O)[nH]c1=O	7.4e+06 M⁻¹ s⁻¹	1770 s⁻¹	–	–
O=c1[nH]c(=O)n([C@H]2C[C@H](O)[C@@H](CO)O2)cc1[N+](=O)[O-]	87000 M⁻¹ s⁻¹	20 s⁻¹	2.88 s⁻¹	18000 M⁻¹ s⁻¹
